Reference: ChEMBL document CHEMBL1955833, “Wnt inhibition correlates with human embryonic stem cell cardiomyogenesis: a structure-activity relationship study based on inhibitors for the Wnt response” (J Med Chem, 2012)
Calls of active or inactive are those of the source. The calls are words filed in the database; no cut-off is given here.

Experiments:
[1] = Inhibition of beta-catenin-dependent canonical Wnt3 pathway in human HEK293T cells by luciferase reporter gene assay; assay type: cell-based; settings: HEK-293T
H9 [2] = experiment: Cardiogenic activity in human H9 cells at < 0.15 uM after 14 days by MYH6-mCherry reporter gene assay relative to 4-[(1R,2S,6R,7S)-3,5-dioxo-4-azatricyclo[5.2.1.0~2,6~]dec-8-en-4-yl]-N-quinolin-8-ylbenzamide; assay type: functional, cell-based
Method in brief: (§1)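 hESC embryoid bodies grown to day 4, dissociated to single cells and plated in 384-well format with serial compound dilutions. At day 10 switched to serum-free medium with T3. At day 14 moved to PBS and imaged for red fluorescence. Total area and intensity of the MYH6-mCherry reporter were quantified per well and expressed as percent cardiogenesis, with the reference set to 100% at its maximum.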

HEK-293T [3] = experiment: Inhibition of human recombinant TGFbeta2-induced Smad signaling in HEK293T cells at 0.01 to 5 uM by luciferase reporter gene assay; assay type: cell-based
Method in brief: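 HEK293T cells carrying a SMAD response element reporter were stimulated with human recombinant TGFβ2. Compounds were incubated at 0.01, 0.1, 1 and 5 μM. Percent inhibition of the SMAD response was calculated relative to DMSO vehicle controls.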

[4] = Inhibition of beta-catenin-dependent canonical Wnt3A pathway in human HEK293T cells at 1 uM by luciferase reporter gene assay; assay type: cell-based; settings: HEK-293T
Method in brief: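 HEK293T cells transiently co-transfected with Super(8x)TOPflash (TCF-firefly luciferase), TK-Renilla luciferase for normalization, and a Wnt3A-expressing vector to activate the pathway. Compounds tested at a single concentration of 1 μM, alongside untreated and DMSO vehicle controls. Firefly signal normalized to Renilla.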

H9 [5] = experiment: Cardiogenic activity in human H9 cells after 14 days by MYH6-mCherry reporter gene assay relative to 4-[(1R,2S,6R,7S)-3,5-dioxo-4-azatricyclo[5.2.1.0~2,6~]dec-8-en-4-yl]-N-quinolin-8-ylbenzamide; assay type: functional; method in brief: as §1
[6] = Chemical stability in phosphate buffer pH 7.4 at 10 uM after 30 hrs by HPLC analysis; assay type: physicochemical; settings: pH 7.4, 30 h
Method in brief: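 Degradation followed by HPLC, and half-life determined where degradation occurred.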

HEK-293T [7] = experiment: Cytotoxicity against human HEK293T cells at 0.2 to 20 uM after 24 hrs by alamar blue assay; assay type: cell-based
Embryonic stem cell = experiment: Cardiogenic activity in human embryonic stem cells at 50 uM by MYH6 reporter gene assay relative to control; assay type: functional, cell-based

SMILES	IC50 [1] [nM]	inhibition [4] [%]	Activity (H9 [5])	further results
CC(=O)c1ncccc1NC(=O)[C@H]1CC[C@H](N2C(=O)[C@@H]3[C@@H]4CC[C@@H](C4)[C@@H]3C2=O)CC1	7	79	145%	Activity (H9 [2]): Active; inhibition (HEK-293T [3]): < 20%
O=C(Nc1cccc2cccnc12)c1ccc(N2C(=O)[C@@H]3[C@H](C2=O)[C@@H]2C=C[C@H]3C2)cc1	–	–	Dose-dependent effect	Stability [6]: Stable; inhibition (HEK-293T [3]): < 20%; Activity (HEK-293T [7]): Non-toxic
O=C1[C@@H]2[C@@H]3CC[C@@H](C3)[C@@H]2C(=O)N1[C@H]1CC[C@H](C(=O)Nc2cncc3ccccc23)CC1	55	89	Dose-dependent effect	Activity (H9 [5]; record 2): 119%
O=C(Nc1cccc2cccnc12)c1ccc(N2C(=O)[C@@H]3[C@@H]4CC[C@@H](C4)[C@@H]3C2=O)o1	–	0	–	–
COc1ccccc1NC(=O)c1ccc(N2C(=O)[C@@H]3[C@@H]4CC[C@@H](C4)[C@@H]3C2=O)cc1	215	84	8%	–
CC(=O)c1ccc(NC(=O)[C@H]2CC[C@H](N3C(=O)[C@@H]4[C@@H]5CC[C@@H](C5)[C@@H]4C3=O)CC2)cn1	590	56	3%	inhibition (HEK-293T [3]): < 20%
O=C(Nc1cccc2cccnc12)c1ccc(N2C(=O)[C@@H]3[C@@H]4CC[C@@H](C4)[C@@H]3C2=O)cc1	24	93	Dose-dependent effect	Activity (H9 [5]; record 2): 75%
COc1cc(Br)ccc1NC(=O)[C@H]1CC[C@H](N2C(=O)[C@@H]3[C@@H]4CC[C@@H](C4)[C@@H]3C2=O)CC1	37	82	Dose-dependent effect	inhibition (HEK-293T [3]): < 20%; Activity (H9 [5]; record 2): 20%
O=C1[C@@H]2[C@@H]3CC[C@@H](C3)[C@@H]2C(=O)N1c1ccc2c(c1)C(=O)N(c1cccc3cccnc13)C2=O	–	15	–	–
Cc1cc(/C=C/c2ccc3cc(N(C)C)ccc3[n+]2C)c(C)n1-c1ccccc1	–	–	–	Activity (HEK-293T [7]): Toxic
CC(=O)c1ccc(NC(=O)c2ccc(N3C(=O)[C@@H]4[C@@H]5CC[C@@H](C5)[C@@H]4C3=O)cc2)cc1	–	41	–	–
O=C(Nc1ccccc1O)c1ccc(N2C(=O)[C@@H]3[C@@H]4CC[C@@H](C4)[C@@H]3C2=O)cc1	–	33	–	–
COc1ccc(NC(=O)c2ccc(N3C(=O)[C@@H]4[C@@H]5CC[C@@H](C5)[C@@H]4C3=O)cc2)cc1	–	50	–	–
CN(C)c1ccc(NC(=O)c2ccc(N3C(=O)[C@@H]4[C@@H]5CC[C@@H](C5)[C@@H]4C3=O)cc2)cc1	–	25	–	–
O=C1[C@@H]2[C@@H]3CC[C@@H](C3)[C@@H]2C(=O)N1c1ccc(CNc2cccc3cccnc23)cc1	–	45	–	–
CC(=O)c1ccccc1NC(=O)[C@H]1CC[C@H](N2C(=O)[C@@H]3[C@@H]4CC[C@@H](C4)[C@@H]3C2=O)CC1	6	91	78%	Stability [6]: Stable; Activity (H9 [2]): Active; inhibition (HEK-293T [3]): < 20%
O=C(Nc1cccc2cccnc12)c1cccc(N2C(=O)[C@@H]3[C@@H]4CC[C@@H](C4)[C@@H]3C2=O)c1	–	0	–	–
CCOc1ccccc1NC(=O)[C@H]1CC[C@H](N2C(=O)[C@@H]3[C@@H]4CC[C@@H](C4)[C@@H]3C2=O)CC1	190	78	–	–

More lines, main results first:

IC50 [1] [nM]	SMILES	inhibition [4] [%]	Activity (H9 [5])	further results
169	O=C1[C@@H]2[C@@H]3CC[C@@H](C3)[C@@H]2C(=O)N1[C@H]1CC[C@H](C(=O)Nc2cccnc2Cl)CC1	13	Dose-dependent effect	Activity (H9 [5]; record 2): 56%
314	O=C(Nc1cccc2cccnc12)c1ccc(N2C(=O)[C@@H]3[C@H]4CC[C@H](CC4)[C@@H]3C2=O)cc1	87	2%	–
1180	CC1[C@H]2CC[C@@H]1[C@@H]1C(=O)N(c3ccc(C(=O)Nc4cccc5cccnc45)cc3)C(=O)[C@@H]12 (some centres not stated)	76	–	–
152	O=C1[C@@H]2[C@@H]3CC[C@@H](C3)[C@@H]2C(=O)N1[C@H]1CC[C@H](C(=O)Nc2cncc(O)c2)CC1	86	Dose-dependent effect	Activity (H9 [5]; record 2): 61%
109	O=C1[C@@H]2[C@@H]3CC[C@@H](C3)[C@@H]2C(=O)N1[C@H]1CC[C@H](C(=O)Nc2ccnc3ccccc23)CC1	90	–	–
1590	O=C(Nc1cccc2ccccc12)c1ccc(N2C(=O)[C@@H]3[C@@H]4CC[C@@H](C4)[C@@H]3C2=O)cc1	41	8%	–
57	O=C1[C@@H]2[C@@H]3CC[C@@H](C3)[C@@H]2C(=O)N1[C@H]1CC[C@@H](C(=O)Nc2cccc3cccnc23)CC1	90	Dose-dependent effect	Activity (H9 [5]; record 2): 65%
80	O=C1[C@@H]2[C@@H]3CC[C@@H](C3)[C@@H]2C(=O)N1[C@H]1CC[C@H](C(=O)Nc2ccncc2)CC1	84	3%	–
95	O=C1[C@@H]2[C@@H]3CC[C@@H](C3)[C@@H]2C(=O)N1[C@H]1CC[C@H](C(=O)Nc2nccc3ccccc23)CC1	88	Dose-dependent effect	Activity (H9 [5]; record 2): 84%
23	CC(=O)c1ccccc1NC(=O)[C@H]1CC[C@@H](N2C(=O)[C@@H]3[C@@H]4CC[C@@H](C4)[C@@H]3C2=O)CC1	91	Dose-dependent effect	Activity (H9 [5]; record 2): 72%
728	COc1ccc(/C=C2/SC(=S)N(CCCC(=O)O)C2=O)cc1OC	–	–	Activity (Embryonic stem cell): Active; Activity (HEK-293T [7]): Non-toxic
604	O=C1[C@@H]2[C@@H]3CC[C@@H](C3)[C@@H]2C(=O)N1[C@H]1CC[C@H](C(=O)Nc2cccc3ncccc23)CC1	68	–	–
194	O=C1c2ccccc2-c2cccc(NC(=O)[C@H]3CC[C@H](N4C(=O)[C@@H]5[C@@H]6CC[C@@H](C6)[C@@H]5C4=O)CC3)c21	88	Dose-dependent effect	Activity (H9 [5]; record 2): 104%
67	COC(=O)c1ccccc1NC(=O)[C@H]1CC[C@H](N2C(=O)[C@@H]3[C@@H]4CC[C@@H](C4)[C@@H]3C2=O)CC1	86	Dose-dependent effect	Activity (H9 [5]; record 2): 38%
161	O=C1[C@@H]2[C@@H]3CC[C@@H](C3)[C@@H]2C(=O)N1[C@H]1CC[C@H](C(=O)Nc2cccc3cnccc23)CC1	87	–	–
120	O=C1[C@@H]2[C@@H]3CC[C@@H](C3)[C@@H]2C(=O)N1[C@H]1CC[C@H](C(=O)Nc2cccnc2)CC1	89	15%	Stability [6]: Stable; inhibition (HEK-293T [3]): < 20%
317	N#Cc1ccc(NC(=O)c2ccc(N3C(=O)[C@@H]4[C@@H]5CC[C@@H](C5)[C@@H]4C3=O)cc2)cc1	70	1%	–
4	O=C1[C@@H]2[C@@H]3CC[C@@H](C3)[C@@H]2C(=O)N1[C@H]1CC[C@H](C(=O)Nc2cccc3cccnc23)CC1	89	145%	Activity (H9 [2]): Active; inhibition (HEK-293T [3]): < 20%
412	O=C(Nc1cccc2cccnc12)c1ccc(N2C(=O)[C@@H]3[C@H](C2=O)[C@@H]2C=C[C@H]3CC2)cc1	83	–	–
484	O=C1[C@@H]2[C@@H]3CC[C@@H](C3)[C@@H]2C(=O)N1[C@H]1CC[C@H](C(=O)Nc2ccccc2O)CC1	76	–	–
109	O=C1[C@@H]2[C@@H]3CC[C@@H](C3)[C@@H]2C(=O)N1[C@H]1CC[C@H](C(=O)Nc2ccccn2)CC1	82	3%	–
605	O=C(Nc1cccc2cccnc12)c1ccc(N2C(=O)C3C(C2=O)[C@H]2CC[C@@H]3O2)cc1 (some centres not stated)	49	2%	–
7	O=C1CCCc2cccc(NC(=O)[C@H]3CC[C@H](N4C(=O)[C@@H]5[C@@H]6CC[C@@H](C6)[C@@H]5C4=O)CC3)c21	92	176%	Activity (H9 [2]): Active; inhibition (HEK-293T [3]): < 20%
